Reference: ChEMBL document CHEMBL4041495, “Identification of fused bicyclic derivatives of pyrrolidine and imidazolidinone as dengue virus-2 NS2B-NS3 protease inhibitors” (Eur J Med Chem, 2017)
Each block holds one compound with its values, some of them ahead of it. Peptide text beside a SMILES is read from it. * marks the point of attachment. pNA = O=[N+]([O-])c1ccc(N*)cc1

Assays:
dengue virus type 2 [1] = assay: Inhibition of DENV2 NS2B-NS3 protease assessed as residual activity up to 200 uM using Benzoyl-Nle-Lys-Arg-Arg-AMC as substrate preincubated for 3 mins followed by substrate addition by fluorescence spectrophotometer
Dengue virus [2] = assay: Inhibition of DENV2 NS2B-NS3 protease assessed as residual activity at 200 uM using Benzoyl-Nle-Lys-Arg-Arg-AMC as substrate preincubated for 3 mins followed by substrate addition by fluorescence spectrophotometer
Dengue virus [3] = assay: Inhibition of DENV2 NS2B-NS3 protease assessed as residual activity at 16 uM using Benzoyl-Nle-Lys-Arg-Arg-AMC as substrate preincubated for 3 mins followed by substrate addition by fluorescence spectrophotometer
[4] = Cytotoxicity against human HuH7 cells after 48 hrs by cell-titer glo luminescent viability assay; type: cell-based, Huh-7
dengue virus type 2 [5] = assay: Antiviral activity against DENV2 infected Vero E6 cells assessed as reduction in viral titer after 48 hrs by plaque assay; type: functional, Vero C1008; settings: Huh-7, 48 h, in the assay text read “Huh-7” for “Vero E6”
Outline: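 Huh-7 cells (10^4/well) were infected with wild-type DENV-2 at MOI 1. Non-toxic compound concentrations were added 1 h later, and cells were incubated 48 h at 37 °C, in triplicate. Virus yield in the supernatant was titred on Vero E6 cells with 10^-1 to 10^-6 dilutions, 7-day plaque development, formaldehyde fixation and crystal violet staining. Titer reduction was judged against an untreated control.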

[6] = Inhibition of DENV2 NS2B-NS3 protease using Benzoyl-Nle-Lys-Arg-Arg-AMC as substrate preincubated for 3 mins followed by substrate addition by fluorescence spectrophotometer; design: species or system Dengue virus
Outline: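 Plasmid-expressed DENV-2 NS2B-NS3 protease was assayed at 37 °C, pH 9.0 (50 mM Tris-HCl, 10 mM NaCl, 20% glycerol, 1 mM CHAPS, 0.04% NaN3). Inhibitor at graded concentrations was preincubated 3 min before 33 µM substrate was added, and fluorescence was read at 356/438 nm. IC50 was derived from remaining activity (vehicle = 100%) versus concentration, as the mean of triplicates.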

Dengue virus [7] = assay: Inhibition of DENV2 NS2B-NS3 protease assessed as residual activity at 20 uM using Benzoyl-Nle-Lys-Arg-Arg-AMC as substrate preincubated for 3 mins followed by substrate addition by fluorescence spectrophotometer
dengue virus type 2 [8] = assay: Inhibition of DENV2 NS2B-NS3 protease assessed as residual activity at 15 uM using Benzoyl-Nle-Lys-Arg-Arg-AMC as substrate preincubated for 3 mins followed by substrate addition by fluorescence spectrophotometer

Structure (SMILES): CC(C)c1ccc([C@H]2N(c3ccc([N+](=O)[O-])cc3)C(=O)[C@@H]3CCCN32)cc1
Activity (dengue virus type 2 [1]): > 50%

Structure (SMILES): O=C1[C@@H]2CCCN2CN1c1ccc([N+](=O)[O-])cc1
Activity (Dengue virus [3]): 61%

Structure (SMILES): O=C1[C@@H]2CCCN2[C@H](c2ccc(C(F)(F)F)cc2)N1c1ccc([N+](=O)[O-])cc1
Activity (dengue virus type 2 [1]): > 50%

Structure (SMILES): CSCC[C@H](N)C(=O)N1CCC[C@H]1C(=O)Nc1ccc([N+](=O)[O-])cc1 (H-Met-Pro-pNA)
CC50 at 48 h [4]: > 100 µM
EC50 (dengue virus type 2 [5]): 38.7 µM
IC50 [6]: 1.2 µM

Structure (SMILES): CC(C)[C@H]1N(c2ccc([N+](=O)[O-])cc2)C(=O)[C@@H]2CCCN21
Activity (Dengue virus [3]): 66%

Structure (SMILES): O=C1[C@@H]2CCCN2[C@H](c2ccc([N+](=O)[O-])cc2)N1c1ccc([N+](=O)[O-])cc1
Activity (dengue virus type 2 [1]): > 50%

Structure (SMILES): O=C1[C@@H]2CCCN2[C@@H](c2ccc(C(F)(F)F)cc2)N1c1ccc([N+](=O)[O-])cc1
Activity (dengue virus type 2 [1]): > 50%

The next lines start with results.

Activity (Dengue virus [2]): 33%
Structure (SMILES): O=C1[C@@H]2CCCN2[C@@H](c2ccccc2)N1c1ccc([N+](=O)[O-])cc1

Activity (Dengue virus [3]): 58%
Structure (SMILES): C[C@H]1N(c2ccc([N+](=O)[O-])cc2)C(=O)[C@@H]2CCCN21

Activity (Dengue virus [3]): 40%
Structure (SMILES): CC[C@H]1N(c2ccc([N+](=O)[O-])cc2)C(=O)[C@@H]2CCCN21

Activity (dengue virus type 2 [1]): > 50%
Structure (SMILES): COc1ccc([C@H]2N(c3ccc([N+](=O)[O-])cc3)C(=O)[C@@H]3CCCN32)cc1

Activity (Dengue virus [7]): 58%
Structure (SMILES): O=C1[C@@H]2CCCN2[C@@H](Cc2ccccc2)N1c1ccc([N+](=O)[O-])cc1

Activity (dengue virus type 2 [1]): > 50%
Structure (SMILES): O=C1[C@@H]2CCCN2[C@@H](c2ccc(Cl)cc2)N1c1ccc([N+](=O)[O-])cc1

Activity (dengue virus type 2 [1]): > 50%
Structure (SMILES): O=C1[C@@H]2CCCN2[C@H](c2ccc(Cl)cc2)N1c1ccc([N+](=O)[O-])cc1

IC50 [6]: 1.2 µM
Activity (dengue virus type 2 [8]): 32%
Structure (SMILES): O=C1[C@@H]2CCCN2[C@@H](c2ccc([N+](=O)[O-])cc2)N1c1ccc([N+](=O)[O-])cc1
CC50 at 48 h [4]: > 100 µM
EC50 (dengue virus type 2 [5]): 39.4 µM

Activity (dengue virus type 2 [1]): > 50%
Structure (SMILES): O=C1[C@@H]2CCCN2[C@@H](c2cccc([N+](=O)[O-])c2)N1c1ccc([N+](=O)[O-])cc1

Activity (dengue virus type 2 [1]): > 50%
Structure (SMILES): O=C1[C@@H]2CCCN2[C@@H](Cc2ccc([N+](=O)[O-])cc2)N1c1ccc([N+](=O)[O-])cc1
